Data from PMC2865857 (Journal of molecular biology, 2010).
Where no end group is shown, it is not given here. [ ]: non-standard residue; d: D form. Lys(Me2) = CN(C)CCCC[C@H](N)C(=O)O

What was measured:
[1] = biological target: T1, human 53BP1 tandem Tudor domain (Homo sapiens, UniProt Q12888); experiment: Binding of peptides to the 53BP1 tandem Tudor domain by tryptophan fluorescence; details: for decrease in binding affinity relative to p53K382me2: ratio of Kd values, 25°C (Fig. 2a, b; Fig. 3e)
Summary of the method: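 Synthetic Fmoc-made peptides were HPLC-purified. Intrinsic tryptophan fluorescence was measured at 25°C on 0.5 μM protein with increasing peptide, exciting at 295 nm and recording emission at 305–405 nm over three scans. Kd came from a nonlinear quadratic binding fit, averaged over three experiments ± SD.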

[2] = biological target: T1, human 53BP1 tandem Tudor domain; experiment: other fluorescence titration

Row | Molecule | decrease in binding affinity relative to p53K382me2 ([1]; tryptophan fluorescence) [fold] | also measured
1 | p53H380AK382me2: p53K382me2 peptide (377–386) with His380 substituted with Ala (TSRAK[Lys(Me2)]LMFK) | 16 | 
2 | unmodified p53 peptide: unmodified p53 peptide, residues 377–386 (TSRHKKLMFK; UniProt P04637 377-386, looked up, fragment) |  | association of 53BP1 tandem Tudor domain with peptide (in words) ([1]; Fig. 2a, measured by tryptophan fluorescence or Isothermal Titration Calorimetry): does not associate
3 | p53K372me2: p53 peptide (367–377) dimethylated at Lys372 (SHLKS[Lys(Me2)]KGQST) | 22 | 
4 | CSCC[C@H](NC(=O)[C@H](CC(C)C)NC(=O)[C@H](CCCCN(C)C)NC(=O)[C@H](CCCCN)NC(=O)[C@H](Cc1c[nH]cn1)NC(=O)[C@H](CCCNC(=N)N)NC(=O)[C@H](CO)NC(=O)[C@@H](N)[C@@H](C)O)C(=O)N[C@@H](Cc1ccccc1)C(=O)N[C@@H](CCCCN)C(=O)O [p53K382me2] |  | Kd [1]: 900 nM
5 | H4K20me2 peptide (15–23) (from UniProt P62805 16-24) |  | Kd [2]: 1300 nM
6 | p53K382me2L383A: p53K382me2 peptide (377–386) with Leu383 replaced (TSRHK[Lys(Me2)]AMFK) |  | effect of residue replacement on the Kd relative to p53K382me2 (in words) ([1]; tryptophan fluorescence, 25°C (Fig. 2a)): virtually no effect

Continued, in another order:

Row | decrease in binding affinity relative to p53K382me2 ([1]; tryptophan fluorescence) [fold] | Molecule | also measured
7 | 22 | p53K370me2: p53 peptide (366–375) dimethylated at Lys370 (SSHL[Lys(Me2)]SKKGQ) | 
8 | 11 | p53K381AK382me2: p53K382me2 peptide (377–386) with Lys381 substituted with Ala (TSRHA[Lys(Me2)]LMFK) | 
